The values below come from ChEMBL document CHEMBL3392955, “Thiol-derivatized minihepcidins retain biological activity” (Bioorg Med Chem Lett, 2015).

The target of one data set is T1, Ferroportin (Homo sapiens, UniProt Q9NP59).
T1 sequence (Q9NP59 whole entry): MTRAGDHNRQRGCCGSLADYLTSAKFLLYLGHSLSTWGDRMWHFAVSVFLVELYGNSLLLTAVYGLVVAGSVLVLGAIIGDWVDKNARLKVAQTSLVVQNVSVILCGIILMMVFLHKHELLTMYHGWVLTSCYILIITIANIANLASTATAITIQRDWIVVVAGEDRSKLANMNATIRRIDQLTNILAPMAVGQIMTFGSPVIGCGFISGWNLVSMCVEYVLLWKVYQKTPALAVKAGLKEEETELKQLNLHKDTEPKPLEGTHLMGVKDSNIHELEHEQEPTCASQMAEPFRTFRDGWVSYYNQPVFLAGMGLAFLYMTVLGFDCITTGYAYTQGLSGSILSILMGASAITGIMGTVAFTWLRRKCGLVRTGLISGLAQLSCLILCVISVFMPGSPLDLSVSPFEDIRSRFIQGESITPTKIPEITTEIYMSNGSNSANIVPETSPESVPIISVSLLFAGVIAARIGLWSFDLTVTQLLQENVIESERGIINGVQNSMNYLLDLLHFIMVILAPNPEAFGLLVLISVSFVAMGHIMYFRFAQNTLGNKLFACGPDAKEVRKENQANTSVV
The data set is described as follows: Induction of human ferroportin degradation expressed in HEK293 cells after 24 hrs by flow cytometry. Type of data set: cell-based. Put shortly: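 HEK293:TREX-Fpn-GFP cells (human ferroportin-GFP under a doxycycline-inducible promoter) plated on poly-D-lysine with 20 μM FAC. Fpn induced with 500 ng/mL doxycycline for 24 h, then washed off. Peptide exposure 24 h. Green fluorescence read by flow cytometry, gated against uninduced cells; induced untreated cells are the positive control.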

Data set [1] in a line: Stability of the compound in DMSO at room temperature after 30 days by LC/MS/MS analysis. The conditions noted are these: read-out: Stability. Type of data set: physicochemical. An outline of the steps: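 Compound kept as a 10 mM DMSO solution at room temperature for 30 days. Remaining intact compound (decomposition or sulfide oxidation) measured by LC/MS/MS.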
Data set [2] has as its system Mus musculus. The data set is described as follows: Induction of human ferroportin degradationin C57BL/6 mouse assessed as decrease in serum iron at 50 to 100 nmol, ip measured after 6 to 24 hrs by colorimetric assay. Type of data set: functional, organism-based. An outline of the steps:
(§1)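 Mice dosed intraperitoneally with 50 or 100 nmoles peptide in 100 μL PBS; controls received 100 μL PBS. Killed at 6, 24 or 48 h. Serum from cardiac-puncture blood. Iron measured by microplate colorimetric assay on 50 μL serum. Result is % decrease versus mean serum iron of PBS-injected mice.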

For data set [3], the system named is Mus musculus. The data set is described as follows: Induction of human ferroportin degradationin C57BL/6 mouse assessed as decrease in serum iron at 50 to 100 nmol, ip measured after 48 hrs by colorimetric assay. Format: functional, organism-based. Put shortly: as §1

The structures appear in SMILES notation. Active and inactive are the calls of the source. No cut-off for these calls is given here.

With `CCCCCCCCCCCCCCCCNC(=O)CN(CC(N)=O)C(=O)CCCCCNC(=O)[C@H](Cc1ccccc1)NC(=O)[C@H](CCCNC(=N)N)NC(=O)[C@H](CS/C(=C\C(=O)OC)C(=O)OC)NC(=O)[C@H](CCCNC(=N)N)NC(=O)C[C@@H]1CCCN1C(=O)[C@@H](NC(=O)[C@H](Cc1cnc[nH]1)NC(=O)[C@@H](NC(=O)CNC(=O)CO)[C@@H](C)O)C(c1ccccc1)c1ccccc1`, a half-maximal effect on Ferroportin (EC50) was put at 12.6 nM.
`CCCCCCCCCCCCCCCCNC(=O)CN(CC(N)=O)C(=O)CCCCCNC(=O)[C@H](Cc1ccccc1)NC(=O)[C@H](CCCNC(=N)N)NC(=O)[C@H](CS/C(=C\S(N)(=O)=O)c1ccccc1)NC(=O)[C@H](CCCNC(=N)N)NC(=O)C[C@@H]1CCCN1C(=O)[C@@H](NC(=O)[C@H](Cc1cnc[nH]1)NC(=O)[C@@H](NC(=O)CNC(=O)CO)[C@@H](C)O)C(c1ccccc1)c1ccccc1` gave an EC50 at Ferroportin of 34 nM.
For `CCCCCCCCCCCCCCCCNC(=O)CN(CC(N)=O)C(=O)CCCCCNC(=O)[C@H](Cc1ccccc1)NC(=O)[C@H](CCCNC(=N)N)NC(=O)[C@H](CS/C(=C\P(=O)(OCC)OCC)P(=O)(OCC)OCC)NC(=O)[C@H](CCCNC(=N)N)NC(=O)C[C@@H]1CCCN1C(=O)[C@@H](NC(=O)[C@H](Cc1cnc[nH]1)NC(=O)[C@@H](NC(=O)CNC(=O)CO)[C@@H](C)O)C(c1ccccc1)c1ccccc1`, the remaining at 720 h in data set [1] was 99.5%. The outcome in the data set with Mus musculus [2] was Active. Moreover, the EC50 on Ferroportin is 1.1 nM. Moreover, in the data set on Mus musculus [3], the outcome was inactive.
In the case of `CCCCCCCCCCCCCCCCNC(=O)CN(CC(N)=O)C(=O)CCCCCNC(=O)[C@H](Cc1ccccc1)NC(=O)[C@H](CCCNC(=N)N)NC(=O)[C@H](CS/C(=C\C(=O)OCC)C(=O)OCC)NC(=O)[C@H](CCCNC(=N)N)NC(=O)C[C@@H]1CCCN1C(=O)[C@@H](NC(=O)[C@H](Cc1cnc[nH]1)NC(=O)[C@@H](NC(=O)CNC(=O)CO)[C@@H](C)O)C(c1ccccc1)c1ccccc1`, the EC50 on Ferroportin was determined as 10.4 nM.
On the same count and under the same terms, the figure for `CCCCCCCCCCCCCCCCNC(=O)CN(CC(N)=O)C(=O)CCCCCNC(=O)[C@H](Cc1ccccc1)NC(=O)[C@H](CCCNC(=N)N)NC(=O)[C@H](CS/C(=C\S(=O)(=O)C(C)(C)C)S(=O)(=O)C(C)(C)C)NC(=O)[C@H](CCCNC(=N)N)NC(=O)C[C@@H]1CCCN1C(=O)[C@@H](NC(=O)[C@H](Cc1cnc[nH]1)NC(=O)[C@@H](NC(=O)CNC(=O)CO)[C@@H](C)O)C(c1ccccc1)c1ccccc1` is 10 nM; for `CCCCCCCCCCCCCCCCNC(=O)CN(CC(N)=O)C(=O)CCCCCNC(=O)[C@H](Cc1ccccc1)NC(=O)[C@H](CCCNC(=N)N)NC(=O)[C@H](CS/C(=C\C(N)=O)C(N)=O)NC(=O)[C@H](CCCNC(=N)N)NC(=O)C[C@@H]1CCCN1C(=O)[C@@H](NC(=O)[C@H](Cc1cnc[nH]1)NC(=O)[C@@H](NC(=O)CNC(=O)CO)[C@@H](C)O)C(c1ccccc1)c1ccccc1` it is 8.4 nM; for `CCCCCCCCCCCCCCCCNC(=O)CN(CC(N)=O)C(=O)CCCCCNC(=O)[C@H](Cc1ccccc1)NC(=O)[C@H](CCCNC(=N)N)NC(=O)[C@H](CS/C=C\C(=O)O)NC(=O)[C@H](CCCNC(=N)N)NC(=O)C[C@@H]1CCCN1C(=O)[C@@H](NC(=O)[C@H](Cc1cnc[nH]1)NC(=O)[C@@H](NC(=O)CNC(=O)CO)[C@@H](C)O)C(c1ccccc1)c1ccccc1` it is 218 nM.
`CCCCCCCCCCCCCCCCNC(=O)CN(CC(N)=O)C(=O)CCCCCNC(=O)[C@H](Cc1ccccc1)NC(=O)[C@H](CCCNC(=N)N)NC(=O)[C@H](CS/C(=C\C(=O)OC(C)(C)C)C(=O)OC(C)(C)C)NC(=O)[C@H](CCCNC(=N)N)NC(=O)C[C@@H]1CCCN1C(=O)[C@@H](NC(=O)[C@H](Cc1cnc[nH]1)NC(=O)[C@@H](NC(=O)CNC(=O)CO)[C@@H](C)O)C(c1ccccc1)c1ccccc1` returned an EC50 at Ferroportin of 6.3 nM.
